ChEMBL document CHEMBL4325899, “Synthesis and photocytotoxic activity of [1,2,3]triazolo[4,5-h][1,6]naphthyridines and [1,3]oxazolo[5,4-h][1,6]naphthyridines” (Eur J Med Chem, 2019)
Activity calls are given as the source filed them. The rule behind the calls is not given here.

Assays:
MCF7 [1] = assay: Induction of ROS generation in human MCF7 cells at 0.4 uM preincubated for 30 mins followed by irradiation at 1.5 J/cm2 for 2 hrs by H2DCFDA probe-based fluorescence assay (reference value: 100%); format: functional
Outline: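 MCF7 cells (3x10^4/well) seeded 24 h ahead to 80–90% confluence. Compound given for 30 min in phenol red- and serum-free medium. H2DCFDA (10 µM) added 15 min before irradiation at ~365 nm, 1.5 J/cm2. Fluorescence read 2 h after light (ex 485, em 535 nm) as % of untreated irradiated controls. Non-irradiated plates run alongside; three independent experiments.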

MCF7 [2] = assay: Induction of mitochondrial dysfunction in human MCF7 cells assessed as mitochondria fusion at 400 nM after 6 hrs in presence of UV irradiation by Mitotracker Orange CMTM-ROS staining-based confocal microscopic analysis; format: functional, cell-based
Outline: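 MCF7 cells (4x10^5) on glass slides for 24 h. Live-labelled with MitoTracker Orange CMTM-ROS (150 nM) for 45 min in phenol red- and serum-free medium. Compound then added and cells irradiated at 365 nm (1.5 J/cm2). Fixed in 2% PFA and nuclei counterstained. Mitochondrial network morphology imaged by confocal microscopy (ex 543, em 560–620 nm) 6 h post-treatment, with untreated, irradiated and non-irradiated controls.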

MCF7 [3] = assay: Induction of lysosomal activation in human MCF7 cells at 400 nM after 6 hrs under UV-irradiation by Lysotracker Green DND 26 staining-based confocal microscopic analysis; format: functional, cell-based
Outline: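 MCF7 cells (4x10^5) on glass slides for 24 h. Medium replaced with phenol red- and serum-free medium containing LysoTracker Green DND-26 (175 nM) for 45 min. Compound then added and cells irradiated at 365 nm (1.5 J/cm2). Cells then PBS-washed, fixed in 2% PFA and mounted. Acidic compartments imaged by confocal microscopy (ex 488, em 500–530 nm) against non-irradiated and untreated controls.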

## CCCCCCCCCCCCCC(=O)O[C@@H]1[C@@H](C)[C@@]2(O)[C@@H](C=C(CO)C[C@]3(O)C(=O)C(C)=C[C@@H]23)[C@@H]2C(C)(C)[C@]12OC(C)=O [PHORBOL MYRISTATE ACETATE]
MCF7 [1]
  Activity: 120%
MCF7 [2]
  Activity: Active
MCF7 [3]
  Activity: Active
